Source: publication PMC8688139 (Journal of medicinal chemistry, 2019)
Entries after “also recorded” stand apart in the source; their conditions may differ.

How the values were obtained:
[1] = Cytotoxicity assay; type: cell-based, murine; settings: mouse, 3T3-L1 cells
[2] = system: 11β-HSD1, PPARγ, PGC-1α protein expression in 3T3-L1; assay: Western blot analysis during 3T3-L1 adipogenesis; type: cell-based, murine
In short: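 3T3-L1 cells in non-differentiating medium, differentiating medium, differentiating medium + rosiglitazone, or differentiating medium + test compound (50 µM); sampled on days 3 and 7. Lysed in Tris/NaCl/EDTA/EGTA buffer with Triton X-100, deoxycholate, SDS, glycerol and protease/phosphatase inhibitors. 30 µg total protein loaded; tubulin used as loading control. Bands quantified; n = 3, means ± SEM.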

[3] = system: 11β-HSD1 in J774.1 macrophage; settings: LPS activated murine J774.1 macrophage; cited from earlier work
[4] = system: 3T3-L1 adipogenesis gene transcripts; assay: qRT-PCR gene expression during 3T3-L1 adipogenesis; type: cell-based, murine
In short: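 Steady-state transcript levels measured by qRT-PCR in 3T3-L1 cells going through the induction/insulin differentiation protocol, on days 0, 1, 2 and 7. Treated cells compared with differentiating-medium and non-differentiating-medium controls.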

[5] = system: 3T3-L1; assay: Cytotoxicity assay; type: cell-based, murine; settings: 3T3-L1; tested concentrations up to 1mM
[6] = system: Normal mouse fibroblast (ATCC: CRL-2907); assay: Nascent; type: cell-based; settings: CA 50 μM, 2 h
In short: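 Mouse embryonic fibroblasts (CRL-2907) seeded at 2 × 10^4/well on 1% gelatin-coated slides and cultured 12 h at 37 °C in phenol red–free IMDM with 10% FBS. Test compound (50 µM) or DMSO given 2 h before click labelling with an alkyne o-propargyl-puromycin probe. Cycloheximide (20 nM, 30 min prior) served as positive control. Confocal imaging at 20×; whole-image montage quantified.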

[7] = system: human visceral and subcutaneous preadipocytes; assay: Preadipocyte differentiation assay; type: cell-based
In short: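 Human visceral or subcutaneous preadipocytes (≤ passage 3) plated at 100,000 cells/well and grown to confluency. Day 0: induction medium ± hydrocortisone hemisuccinate (50 µg/mL) plus vehicle (0.2% DMSO), rosiglitazone (2 µM) or test compound (50, 100 µM); non-differentiating medium as control. Differentiation medium plus treatment from 48 h, refreshed every 48–72 h for 9–14 days. Fixed in 10% buffered formaldehyde; Oil Red O relatively quantified.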

[8] = target: T1, Human GR (Homo sapiens, UniProt P04150); assay: Human glucocorticoid receptor; type: cell-based; settings: transiently GR-transfected MDA-MB-231 cells, 100 nM dexamethasone, 50 μM CA
T1 sequence (P04150 1-777): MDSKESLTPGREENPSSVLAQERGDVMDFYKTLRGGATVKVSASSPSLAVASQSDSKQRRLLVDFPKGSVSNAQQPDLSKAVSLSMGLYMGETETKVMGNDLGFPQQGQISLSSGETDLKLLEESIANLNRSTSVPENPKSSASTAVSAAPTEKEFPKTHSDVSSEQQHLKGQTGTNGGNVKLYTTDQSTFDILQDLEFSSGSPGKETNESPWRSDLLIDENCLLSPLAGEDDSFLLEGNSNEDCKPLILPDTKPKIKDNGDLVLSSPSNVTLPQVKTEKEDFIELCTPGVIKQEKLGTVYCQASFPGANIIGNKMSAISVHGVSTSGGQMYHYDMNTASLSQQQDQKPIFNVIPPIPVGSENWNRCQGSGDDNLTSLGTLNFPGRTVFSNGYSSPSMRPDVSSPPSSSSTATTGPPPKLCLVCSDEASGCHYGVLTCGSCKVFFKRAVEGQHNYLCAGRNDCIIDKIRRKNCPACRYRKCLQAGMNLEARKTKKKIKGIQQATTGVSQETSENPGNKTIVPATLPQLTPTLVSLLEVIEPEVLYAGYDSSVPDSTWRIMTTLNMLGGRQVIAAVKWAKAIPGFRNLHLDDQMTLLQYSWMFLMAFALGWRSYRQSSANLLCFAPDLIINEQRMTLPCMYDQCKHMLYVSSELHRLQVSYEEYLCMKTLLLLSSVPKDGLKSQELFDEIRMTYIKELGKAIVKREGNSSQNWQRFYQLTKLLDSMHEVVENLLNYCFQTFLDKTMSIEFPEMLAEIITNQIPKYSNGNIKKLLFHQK
In short: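 MDA-MB-231 cells transiently transfected, via Lipofectin, with a GR response element–luciferase reporter or a negative-control reporter. Seeded at 5000 cells/well for 12 h at 37 °C, then switched to phenol red–free DMEM with 2% charcoal-stripped FBS. Test compound (50 µM) or DMSO added 1 h before 100 nM dexamethasone induction; 4 h treatment. Luciferase luminescence read; n = 3, means ± SEM.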

[9] = system: 11β-HSD2; settings: cited from earlier work
[10] = system: 3T3-L1 cells; assay: Mitochondria evaluation by confocal microscopy; type: cell-based, murine; settings: 3T3-L1 adipogenesis assay, day 7, CA 50 μM
In short: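 3T3-L1 cells put through the adipogenesis protocol in 8-well chambers, test compound 50 µM. On day 7, live cells stained with MitoTracker Deep Red (50 nM final) and Hoechst 33342, PBS-washed, and imaged by spinning-disk confocal at 63×. Mean mitochondrial tracker intensity quantified.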

[11] = system: 3T3-L1 preadipocytes; assay: Preadipocyte differentiation assay; type: cell-based, murine
In short: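 3T3-L1 cells (passages 1–16) seeded at 2.5 × 10^5/well on 0.1% gelatin. Day 0, 24 h after near-confluence: switched to induction DMEM (high glucose, 10% FBS, 0.5 mM IBMX). After 48 h: DMEM + 10% FBS + 10 µg/mL insulin. Negative control kept in non-differentiating medium; positive control differentiating medium + DMSO. Test compound 50–100 µM; run to day 7–10. Oil Red O stained; extracted dye read at 462 nm.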

[12] = target: T2, Human PPARγ (Homo sapiens, UniProt P37231); assay: Human PPARγ reporter antagonist assay; type: cell-based; settings: stimulation by rosiglitazone (20 nM); 40 μM to 2 nM
T2 sequence (P37231 238-505 limits assumed): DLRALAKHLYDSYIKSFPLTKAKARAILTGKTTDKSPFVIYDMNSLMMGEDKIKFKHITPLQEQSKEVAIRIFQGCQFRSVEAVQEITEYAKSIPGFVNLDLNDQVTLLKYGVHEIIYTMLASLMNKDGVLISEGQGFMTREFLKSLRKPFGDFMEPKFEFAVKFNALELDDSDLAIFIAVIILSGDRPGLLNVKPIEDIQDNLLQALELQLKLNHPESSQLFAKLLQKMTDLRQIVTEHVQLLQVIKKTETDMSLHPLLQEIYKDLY

[13] = target: Human 11β-HSD1 (Homo sapiens, UniProt P28845, C272S); assay: Biochemical assay of 11β-HSD1; settings: 11β-HSD1 Ki
[14] = Solubility; type: physicochemical

Sequence of Human 11β-HSD1 (P28845 24-292 C272S): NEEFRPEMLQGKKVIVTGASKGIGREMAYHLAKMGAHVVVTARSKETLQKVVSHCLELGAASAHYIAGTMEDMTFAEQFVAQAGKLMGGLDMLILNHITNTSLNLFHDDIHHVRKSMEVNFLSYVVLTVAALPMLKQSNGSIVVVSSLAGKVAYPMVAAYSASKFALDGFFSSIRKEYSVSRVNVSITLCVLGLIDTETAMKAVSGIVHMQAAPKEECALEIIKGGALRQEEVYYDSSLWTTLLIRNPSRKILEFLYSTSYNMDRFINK

CC1=CC[C@@]2(C[C@H]1O)[C@@H](C(C)C)CC[C@H]2C(=O)O (single isomer, unassigned) [ent-1, (−)-Colletoic Acid]
EC50 at 72 h [1]: > 500 µM

CC1=CC[C@@]2(C[C@@H]1O)[C@@H](C(=O)O)CC[C@H]2C(C)C [Compound 1, (+)-colletoic acid]
PGC-1α, 11β-HSD1 and PPARγ protein expression ([2]; 3T3-L1, day 3, CA 50 μM): No significant change | PGC-1α, 11β-HSD1 and PPARγ protein expression ([2]; 3T3-L1, day 7, CA 50 μM): down-regulation | conversion of [3H]-cortisone to [3H]-cortisol [3]: inhibits the conversion | FABP4 and FASN mRNA expression, lower than in differentiated control cells ([4]; 3T3-L1): at least 10 fold | PGC-1α mRNA expression, differentiated control cells versus CA-treated cells ([4]; 3T3-L1): at least ten-fold greater | C/EBPα, β and δ mRNA expression ([4]; 3T3-L1, day 1–2, vs differentiated control): significant reduction | PPARγ and PGC-1α mRNA expression level ([4]; 3T3-L1, vs differentiated cells): greatly reduced | 11β-HSD1 mRNA expression ([4]; 3T3-L1, vs differentiated control cells): reduced | EC50 at 72 h [1]: > 500 µM | cytotoxicity (cell viability) [5]: no cytotoxicity | global protein synthesis compared to DMSO control [6]: No significant changes | effect when added at day 3 after induction ([7]; human preadipocytes): no quantifiable effect | inhibition of adipogenesis in human preadipocytes ([7]; human visceral and subcutaneous preadipocytes, 10–14 days, CA 50–100 μM): modest inhibition of adipogenesis | GR activation [8]: did not inhibit GR activation | 11β-HSD2 inhibition [9]: no observable 11β-HSD2 inhibition | mitochondrial mass (mitochondrial tracker mean intensity) [10]: less mitochondrial mass | effect on adipogenesis when added after day 3 ([11]; 3T3-L1): little to no significant effect | inhibition of adipogenesis (Oil Red O staining) ([11]; 3T3-L1, 7 days, compound added at induction, CA 50–100 μM): clearly inhibited adipogenesis | lipid droplets (LipidTox) compared to NDM control cells ([11]; 3T3-L1, CA 50 μM): no significant difference | PPARγ antagonistic activity [12]: no quantifiable PPARγ antagonistic activity

CC1(C)[C@@H](OC(=O)CCC(=O)O)CC[C@]2(C)[C@H]3C(=O)C=C4[C@@H]5C[C@@](C)(C(=O)O)CC[C@]5(C)CC[C@@]4(C)[C@]3(C)CC[C@@H]12 [Compound 4, carbenoxolone, reference compound]
EC50 at 72 h [1]: > 500 µM

COC(=O)[C@H]1CC[C@@H](C(C)C)[C@@]12CC=C(C)[C@@H](O)C2 [Compound 5]
EC50 at 72 h [1]: > 500 µM

CC1=CC[C@@]2(C[C@@H]1O)[C@@H](C(N)=O)CC[C@H]2C(C)C [Compound 6]
EC50 at 72 h [1]: > 500 µM

CC1=CC[C@@]2(C[C@@H]1O)[C@H](C(=O)O)CC[C@H]2C(C)C [Compound 7]
EC50 at 72 h [1]: > 500 µM

CC(=O)O[C@H]1C[C@]2(CC=C1C)[C@@H](C(=O)O)CC[C@H]2C(C)C [Compound 8]
EC50 at 72 h [1]: > 500 µM

CC1=CC[C@@]2(CC1=O)[C@@H](C(=O)O)CC[C@H]2C(C)C [Compound 9]
EC50 at 72 h [1]: > 500 µM

CC1=CC[C@@]2([C@H](O)C1)[C@@H](C(=O)O)CC[C@H]2C(C)C [Compound 10]
EC50 at 72 h [1]: > 500 µM

CC(=O)O[C@@H]1C[C@@](C)(O)CC[C@]12[C@@H](C(=O)O)CC[C@H]2C(C)C [Compound 11]
EC50 at 72 h [1]: > 500 µM

CC(C)[C@@H]1CC[C@H](C(=O)O)[C@]12C[C@@H](O)[C@@](C)(O)[C@@H](O)C2 [Compound 12]
EC50 at 72 h [1]: > 500 µM

C=C1CC[C@@]2(C(OC)[C@@H]1O)[C@@H](C(=O)O)CC[C@H]2C(C)C (stereo partly shown) [Compound 13]
EC50 at 72 h [1]: > 500 µM

C=C1CC[C@@]2(C[C@@H]1OC(C)=O)[C@@H](C(=O)O)CC[C@H]2C(C)C [Compound 14]
EC50 at 72 h [1]: > 500 µM

C=C1CC[C@@]2(C[C@@H]1O)[C@@H](C(=O)O)CC[C@H]2C(C)C [Compound 15]
EC50 at 72 h [1]: > 500 µM

C=C1CC[C@]2(C[C@@H]1O)[C@H](C)CC[C@@H]2C(=O)O [Compound 16]
activity relative to compound 15 [13]: five-fold less activity | EC50 at 72 h [1]: > 500 µM

CC1=CC[C@@]2([C@H](O)C1)[C@@H](C(=O)O)CC[C@H]2C1CCCCC1 [Compound 18]
EC50 at 72 h [1]: > 500 µM

CC1=CC[C@@]2(C=C1)[C@@H](C(=O)O)CC[C@H]2C1CCCCC1 [Compound 19]
solubility properties [14]: acceptable and similar to CA

CC1=CC[C@@]2(C[C@@H]1O)[C@@H](C(=O)O)CC[C@H]2C1CCCCC1 [Compound 20]
increase of potency over CA [13]: three-fold increase of potency; also recorded: three-fold increase in potency | EC50 at 72 h [1]: > 500 µM | solubility properties [14]: acceptable and similar to CA
